Screening data (PubChem BioAssay)
The entries come from a sample that favours hits as a whole.
Calb biofilm kill – kills Candida albicans biofilms. C. albicans biofilm + clotrimazole, Alamar Blue. inhibition, % at 6 µM. actives 0.14% (n = 85,000). AID 834;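 active = inhibition above 20%; inactive = inhibition below 20%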;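 also: preformed 24 hr biofilms exposed to compound for 48 hr; 0% = biofilm without compound and 100% = blank killed by clotrimazole plus chlorhexidine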
HCT116 PTEN-null – suppresses growth of cells with PTEN deletion; viability, % at 10 µM; HCT116 PTEN-null viability, CellTiter-Glo, 60 h; hits give low values; actives 1.2% (n = 140,000);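 active = viability at or below a set limit, 4 SD under the median of all tested compounds, cut at about 3.7% in these data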;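 also: PTEN knockout HCT116 line with beta catenin targeted HCT116 as companion control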
H69AR inhibit – blocks growth of human H69AR lung tumor cells. H69AR lung tumor viability, ATP luminescence, 72 h; hits give low values. actives 6% (n = 85,000). viability, % at 10 µM;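 active = viability at or below 40%; inactive = viability above 40%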;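 also: multidrug resistant small cell line overexpressing MRP-1 efflux transporter; 100% = mean luminescence of untreated control wells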
HUVEC inhibit – blocks proliferation of human endothelial cells | HUVEC proliferation, CellTiter-Glo luminescence, 72 h; hits give low values | actives 1.1% (n = 86,000) | viability, % at 10 µM (by protocol);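 active = viability at or below 30%; inactive = viability above 30%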;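 also: 100% = median luminescence of DMSO-only cell control wells on each plate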
bCat KO growth – beta-catenin-lacking colon tumor cell growth suppression | HCT116 beta-catenin knockout viability, CellTiter-Glo, 60 h; hits give low values | viability, % at 10 µM | actives 1.5% (n = 140,000);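 active = viability at or under a set limit, the compound median less 4 SD, cut at about 6% in these data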;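 also: 0% = Hyamine 1622 control at 20 µM and 100% = untreated cell control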
Fibroblast inh – blocks proliferation of human lung fibroblasts | AID 719 | viability, % at 10 µM | actives 1.1% (n = 85,000) | LL 47 human lung fibroblast viability, ATP luminescence; hits give low values;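 active = viability at or below 50% in the single dose screen; inactive = viability above 50%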;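 also: compound exposure lasted 72 h before the ATP readout; 100% = median luminescence of untreated cell-only wells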
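Material: human LL 47 lung fibroblast cells; quantity: 1,150 cells/well; medium: IMEM plus 15% FBS; doses: 0.1% DMSO in all compound wells; timing: overnight attachment after seeding, then 72 h compound exposure at 37 °C; detection: CellTiter-Glo luminescence; measure: % viability of median cell-only signal; controls: cell-only wells, no compound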
An asterisk follows results filed as active.

How did Cc1ccc(-c2nc(NC(=O)c3nn(C)cc3[N+](=O)[O-])sc2C)cc1 do in these assays?
HCT116 PTEN-null: 1.4*; bCat KO growth: 1.4*

How did Cc1cc(C)nc(NC(=NCCc2c[nH]c3ccccc23)NC(=O)Nc2cccc([N+](=O)[O-])c2)n1 do in these assays?
HCT116 PTEN-null: 30.9; bCat KO growth: 40.1

What do the screens show for `CCCCOc1ccc(/C(N)=N/O)cc1`?
HCT116 PTEN-null: 89.7; bCat KO growth: 95.4

What do the screens show for `O=C(Nc1nc(-c2nc3ccccc3s2)cs1)c1ccco1`?
Calb biofilm kill: 6.9; HCT116 PTEN-null: 78.9; H69AR inhibit: 83.4; HUVEC inhibit: 76.1; bCat KO growth: 83.0; Fibroblast inh: 97.5

What do the screens show for `CCCn1c(SCC(=O)Nc2nc(-c3ccc(OC)cc3)cs2)nc2c1c(=O)n(C)c(=O)n2C`?
HCT116 PTEN-null: 96.9; bCat KO growth: 99.8

Results for CCC(C)NC(=O)CSc1nc2ccc(N3CCOCC3)cc2c(=O)n1CCc1ccccc1 (stereo not given) ?
Calb biofilm kill: 2.0; HCT116 PTEN-null: 92.9; H69AR inhibit: 37.8*; HUVEC inhibit: 82.9; bCat KO growth: 81.3; Fibroblast inh: 97.2

Results for CCOC(=O)c1[nH]c(C)c(C(=O)OCCN2C(=O)c3ccccc3C2=O)c1C ?
Calb biofilm kill: 0.0; HCT116 PTEN-null: 98.9; H69AR inhibit: 33.9*; HUVEC inhibit: 79.3; bCat KO growth: 94.1; Fibroblast inh: 101.2

Results for CC(C)CNC(=O)c1coc(=O)c(Br)c1 ?
Calb biofilm kill: 9.8; HCT116 PTEN-null: 68.0; H69AR inhibit: 0.8*; HUVEC inhibit: 83.6; bCat KO growth: 74.3; Fibroblast inh: 26.7*

Results for COc1cc(-c2nc(-c3ccc(NC(=O)c4ccc5c(c4)OCO5)cc3)no2)cc(OC)c1OC ?
Calb biofilm kill: 0.3; HCT116 PTEN-null: 88.3; H69AR inhibit: 12.9*; HUVEC inhibit: 28.3*; bCat KO growth: 87.3; Fibroblast inh: 73.5

Results for O=C(NCC1COc2ccccc2O1)C1CCCN(S(=O)(=O)c2cnc[nH]2)C1 (stereo not given) ?
Calb biofilm kill: 13.0; H69AR inhibit: 99.1; HUVEC inhibit: 94.6; Fibroblast inh: 96.3

How did Nc1c(C(=O)NCCN2CCOCC2)c2nc3ccccc3nc2n1-c1ccccc1 do in these assays?
Calb biofilm kill: 5.9; HCT116 PTEN-null: 74.8; H69AR inhibit: 35.7*; HUVEC inhibit: 95.9; bCat KO growth: 77.7; Fibroblast inh: 97.9

What do the screens show for `CCN1C(=O)C(O)(CC(=O)c2cc(C)ccc2C)c2ccccc21` (stereo not given)?
Calb biofilm kill: -3.1; HCT116 PTEN-null: 87.9; H69AR inhibit: 105.1; HUVEC inhibit: 83.1; bCat KO growth: 81.2; Fibroblast inh: 102.6

What do the screens show for `CCOc1ccc(/C=N/OCC(=O)NCc2ccc3c(c2)OCO3)cc1OC`?
HCT116 PTEN-null: 98.7; bCat KO growth: 92.2

Results for CCn1ncc(C2=NOC(C(=O)Nc3ccc(C)cc3)C2)c1C (stereo not given) ?
Calb biofilm kill: 6.0; HCT116 PTEN-null: 84.0; H69AR inhibit: 108.5; HUVEC inhibit: 108.9; bCat KO growth: 99.9; Fibroblast inh: 98.6

What do the screens show for `CCc1cccc2c(C(=O)Cn3nnc(-c4ccc(OC)c(OC)c4)n3)c[nH]c12`?
Calb biofilm kill: -1.8; HCT116 PTEN-null: 85.7; H69AR inhibit: 39.3*; HUVEC inhibit: 80.4; bCat KO growth: 95.3; Fibroblast inh: 92.6

How did O=C(/C=C/c1ccc2c(c1)OCO2)Nc1nc2ccccc2s1 do in these assays?
HCT116 PTEN-null: 19.4; bCat KO growth: 24.5

What do the screens show for `Cc1ccccc1Cn1nnc2c1C(=O)c1ccccc1C2=O`?
Calb biofilm kill: -0.8; HCT116 PTEN-null: 57.1; H69AR inhibit: 12.2*; HUVEC inhibit: 2.1*; bCat KO growth: 59.5; Fibroblast inh: 32.0*

How did N#CC1=C(N)Nc2nc3ccccc3n2C1c1ccc(Cl)cc1 (stereo not given) do in these assays?
HCT116 PTEN-null: 82.7; bCat KO growth: 88.9

How did c1ccc(-c2cc3c(N4CCOCC4)ncnc3s2)cc1 do in these assays?
Calb biofilm kill: -8.7; HCT116 PTEN-null: 72.1; H69AR inhibit: 30.9*; HUVEC inhibit: 72.6; bCat KO growth: 87.6

How did CCOC(=O)C1=C(N)Oc2cc(C)[nH]c(=O)c2C1c1ccncc1 (stereo not given) do in these assays?
Calb biofilm kill: 4.0; HCT116 PTEN-null: 89.5; H69AR inhibit: 87.0; HUVEC inhibit: 85.1; bCat KO growth: 95.3; Fibroblast inh: 97.3

Results for COc1ccc(Oc2cn[nH]c2-c2ccc(O)cc2O)cc1 ?
Calb biofilm kill: 4.0; HCT116 PTEN-null: 81.5; H69AR inhibit: 92.2; HUVEC inhibit: 85.0; bCat KO growth: 86.1; Fibroblast inh: 96.1

What do the screens show for `COc1cc(C(=O)N2CCN(C(=O)c3ccco3)CC2)cc(OC)c1OC`?
Calb biofilm kill: 3.5; HCT116 PTEN-null: 106.4; H69AR inhibit: 87.0; HUVEC inhibit: 82.6; bCat KO growth: 90.6; Fibroblast inh: 85.6

Results for Cc1ccc(N2CCN(/N=C/c3sccc3C)CC2)cc1 ?
HCT116 PTEN-null: 88.8; bCat KO growth: 89.2

How did Cc1c(C=O)c(=O)n(-c2ccccc2)n1-c1ccccc1 do in these assays?
HCT116 PTEN-null: 105.3; bCat KO growth: 89.7

Results for COc1ccc2c(c1)CCc1c(C(=O)NCCCn3ccnc3)noc1-2 ?
Calb biofilm kill: -0.1; HCT116 PTEN-null: 92.2; H69AR inhibit: 1.5*; HUVEC inhibit: 92.8; bCat KO growth: 82.2; Fibroblast inh: 107.5

Results for Cc1ccc(N(C)C(=O)N2CCN(S(=O)(=O)c3c(C)cc(C)cc3C)CC2)cc1 ?
Calb biofilm kill: 1.9; H69AR inhibit: 49.1; HUVEC inhibit: 84.2; bCat KO growth: 72.2; Fibroblast inh: 98.8

How did CC(C)OCCCNC(=O)c1c(N)n(/N=C/c2ccccn2)c2nc3ccccc3nc12 do in these assays?
Calb biofilm kill: -2.2; HCT116 PTEN-null: 53.1; H69AR inhibit: 22.6*; HUVEC inhibit: 75.5; bCat KO growth: 61.4; Fibroblast inh: 101.9

How did O=C(Cc1sc(-c2ccccc2Cl)nc1-c1ccccc1)Nc1ccccc1 do in these assays?
Calb biofilm kill: 3.7; HCT116 PTEN-null: 75.9; H69AR inhibit: 44.9; HUVEC inhibit: 66.2; bCat KO growth: 68.9; Fibroblast inh: 23.3*

What do the screens show for `COc1nc(OC)nc(N2CCC(C(=O)NCC3CCCCC3)CC2)n1`?
Calb biofilm kill: 8.0; HCT116 PTEN-null: 89.5; H69AR inhibit: 30.8*; HUVEC inhibit: 104.9; bCat KO growth: 79.7; Fibroblast inh: 97.5

How did CCCc1nnc(SCc2ccc(OC)cc2)n1N do in these assays?
Calb biofilm kill: 6.9; HCT116 PTEN-null: 96.3; H69AR inhibit: 92.7; HUVEC inhibit: 107.0; bCat KO growth: 92.8; Fibroblast inh: 96.0

How did COc1ccc(/C(C)=N/Nc2ccc(C(=O)O)cc2)c(OC)c1 do in these assays?
HCT116 PTEN-null: 93.3; bCat KO growth: 88.8
